A selection: hits, their analogues and other compounds. The true share with any hit is near 2.7%.
CaV13 FRET inh = Disruptors of the CACNA1D IQ motif to Ca2+-dependent inactivation inhibitor domain association, primary screening, Förster resonance energy transfer in intact living …; inhibition, % at 12.3 µM; HEK cells, CFP/YFP FRET ICDI-IQ, plate reader, 10 min; percent FRET-ratio fall versus neutral wells; 0.098% of 340,000 active; AID 743397;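 active means mean replicate inhibition of at least 30% and at least 1% of replicates passing that level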
AF4-AF9 inh = inhibitors of human MLL-AF4/AF9 interaction | AID 651704 | inhibition, % at 10 µM | AlphaScreen, biotin-AF4 peptide binding to FLAG-AF9 | P42568 | 0.47% of 350,000 active;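 active means every replicate reaching a set inhibition limit, whatever the replicate mean, cut at about 25% in these data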
Target sequence (P42568 whole entry, looked up): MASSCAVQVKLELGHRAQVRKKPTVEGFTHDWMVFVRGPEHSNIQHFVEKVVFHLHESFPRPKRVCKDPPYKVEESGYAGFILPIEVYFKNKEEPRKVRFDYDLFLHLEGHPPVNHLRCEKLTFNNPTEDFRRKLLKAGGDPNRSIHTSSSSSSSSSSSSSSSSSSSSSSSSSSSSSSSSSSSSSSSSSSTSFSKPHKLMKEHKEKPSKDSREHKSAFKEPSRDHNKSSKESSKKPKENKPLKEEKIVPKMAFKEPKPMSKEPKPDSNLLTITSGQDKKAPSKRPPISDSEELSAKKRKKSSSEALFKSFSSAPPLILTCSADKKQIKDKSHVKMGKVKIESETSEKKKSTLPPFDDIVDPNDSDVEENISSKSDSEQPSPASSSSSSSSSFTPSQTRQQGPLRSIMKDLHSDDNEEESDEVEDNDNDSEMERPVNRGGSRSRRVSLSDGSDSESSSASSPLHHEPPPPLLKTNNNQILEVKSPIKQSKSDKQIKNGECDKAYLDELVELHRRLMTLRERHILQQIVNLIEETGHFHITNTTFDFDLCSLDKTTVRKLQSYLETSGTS
S100A4 inh HTS = blocks human S100A4 binding to myosin IIA peptide; inhibition, % at 10.7 µM; S100A4/TAMRA-MyoIIA peptide fluorescence polarization; AID 652163; P26447; 0.14% of 360,000 active;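 active means mean inhibition of at least 70% across replicates, with every replicate also reaching that level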
Target sequence (P26447 whole entry, looked up): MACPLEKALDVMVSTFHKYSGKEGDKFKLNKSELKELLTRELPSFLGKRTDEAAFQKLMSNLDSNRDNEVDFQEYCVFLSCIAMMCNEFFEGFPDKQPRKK
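Compound dosing: one dose per compound; test system: human S100A4 monomer with TAMRA-labelled myosin IIA peptide; probe or stimulus: TAMRA-labelled myosin IIA heavy-chain peptide probe, 5 nM; medium: HEPES buffer with Ca2+, pH 7.2; schedule: 5 min incubation before reading; benchmarks: neutral control DMSO, positive control TFP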
SIRT5 inh = inhibitors of human sirtuin-5 desuccinylase. Purified SirT5, succinyl-peptide AMC, trypsin-coupled fluorescence. 1.1% of 330,000 active. inhibition, % at 15 µM; in the data active means inhibition above about 15%
DENV2 CPE rescue = inhibitors of DENV2 cytopathic effect | DENV2-infected cells, cytopathic effect rescue, plate reader | CPE inhibition, % at 9.99 µM | 1.7% of 350,000 active | AID 651640; in the data active means CPE inhibition above about 20%, passing the limit was not always enough; tested in BHK-21 cells
Numbers stand for hits; ! = not confirmed by another sample.

What do the screens show for `CO[C@H]1CN(C)C(=O)c2cc(NS(=O)(=O)c3cccc(F)c3)ccc2OC[C@@H](C)N(Cc2cc(F)ccc2F)C[C@@H]1C`?
AF4-AF9 inh: inactive; S100A4 inh HTS: inactive; SIRT5 inh: inactive; DENV2 CPE rescue: 22

What do the screens show for `C[C@H](CO)N1C[C@H](C)[C@H](CN(C)C(=O)c2ccc(F)cc2)Oc2ncc(/C=C/c3ccccc3)cc2C1=O`?
AF4-AF9 inh: inactive; S100A4 inh HTS: inactive; SIRT5 inh: inactive; DENV2 CPE rescue: inactive

Results for C/C=C/c1ccc([C@H]2[C@@H](CO)N(CC3CCOCC3)C23CN(S(=O)(=O)CC)C3)cc1 ?
AF4-AF9 inh: inactive; S100A4 inh HTS: inactive; SIRT5 inh: inactive; DENV2 CPE rescue: 27

Results for O=C(Nc1ccnn1C1CCN(C(=O)c2ccc(C(F)(F)F)cc2)CC1)C1CC1 ?
CaV13 FRET inh: inactive; AF4-AF9 inh: inactive; S100A4 inh HTS: inactive; SIRT5 inh: 23; DENV2 CPE rescue: inactive

What do the screens show for `C/C=C/c1ccc([C@@H]2[C@H](CO)N(C(=O)CC3CC3)C23CN(S(C)(=O)=O)C3)cc1`?
AF4-AF9 inh: inactive; S100A4 inh HTS: inactive; SIRT5 inh: inactive; DENV2 CPE rescue: inactive

Results for COc1ccc(-c2sc3ccc(OC)cc3c2C#Cc2cncn2C)cc1 ?
CaV13 FRET inh: inactive; AF4-AF9 inh: inactive; S100A4 inh HTS: inactive; SIRT5 inh: inactive; DENV2 CPE rescue: inactive

What do the screens show for `C[C@@H]1CCCCO[C@@H](CN(C)Cc2ccc3c(c2)OCO3)[C@H](C)CN([C@H](C)CO)C(=O)c2cc(NC(=O)Nc3ccc(C(F)(F)F)cc3)ccc2O1`?
AF4-AF9 inh: inactive; S100A4 inh HTS: inactive; SIRT5 inh: inactive; DENV2 CPE rescue: inactive

What do the screens show for `COc1ccc(S(=O)(=O)Nc2ccc3c(c2)C(=O)N([C@H](C)CO)C[C@H](C)[C@@H](CN(C)Cc2ccccc2)OCCCC[C@H](C)O3)cc1`?
DENV2 CPE rescue: inactive

How did C[C@@H]1CCCCO[C@H](CN(C)CC2CCCCC2)[C@H](C)CN([C@H](C)CO)C(=O)c2cc(NS(=O)(=O)c3cn(C)cn3)ccc2O1 do in these assays?
AF4-AF9 inh: inactive; S100A4 inh HTS: inactive; SIRT5 inh: inactive; DENV2 CPE rescue: inactive

What do the screens show for `C[C@@H]1CN([C@H](C)CO)C(=O)Cc2cc(NC(=O)Cc3ccccc3)ccc2O[C@@H]1CN(C)Cc1ccc(C(=O)Nc2ccccc2N)cc1`?
AF4-AF9 inh: inactive; S100A4 inh HTS: inactive; SIRT5 inh: inactive; DENV2 CPE rescue: inactive

What do the screens show for `C[C@@H]1CN([C@H](C)CO)C(=O)c2cc(NC(=O)C3CCCCC3)ccc2O[C@@H]1CN(C)S(C)(=O)=O`?
AF4-AF9 inh: inactive; S100A4 inh HTS: inactive; SIRT5 inh: inactive; DENV2 CPE rescue: 24.2

How did CC1CCCCC12NC(=O)N(CC(=O)Nc1ccc(N3CCOCC3)cc1)C2=O (configuration not stated) do in these assays?
CaV13 FRET inh: inactive; AF4-AF9 inh: inactive; S100A4 inh HTS: inactive; SIRT5 inh: 16.3; DENV2 CPE rescue: inconclusive

What do the screens show for `C[C@@H]1CN([C@@H](C)CO)C(=O)c2cc(NC(=O)Nc3cccc4ccccc34)ccc2O[C@@H](C)CCCCO[C@@H]1CN(C)S(=O)(=O)c1ccc(F)cc1`?
AF4-AF9 inh: inactive; S100A4 inh HTS: inactive; SIRT5 inh: inactive; DENV2 CPE rescue: 20.8

What do the screens show for `C[C@@H]1CN([C@H](C)CO)C(=O)c2cccc(NC(=O)c3nc4ccccc4s3)c2O[C@H]1CN(C)Cc1ccc(C(F)(F)F)cc1`?
AF4-AF9 inh: inactive; S100A4 inh HTS: inactive; SIRT5 inh: 20; DENV2 CPE rescue: inactive

How did Cc1cc2cc(CNC(=O)c3ccco3)ccc2n1C do in these assays?
CaV13 FRET inh: 56; AF4-AF9 inh: inactive; S100A4 inh HTS: inactive; SIRT5 inh: inactive; DENV2 CPE rescue: inactive

How did COc1ccc2c(c1)CO[C@@]21O[C@H](CCO)C[C@H](O)[C@H]1O do in these assays?
CaV13 FRET inh: inactive; AF4-AF9 inh: inactive; S100A4 inh HTS: inactive; SIRT5 inh: inactive; DENV2 CPE rescue: inactive

How did C[C@H](CO)N1C[C@H](C)[C@@H](CN(C)C(=O)NC2CCCCC2)Oc2ccc(NS(C)(=O)=O)cc2C1=O do in these assays?
CaV13 FRET inh: inactive; AF4-AF9 inh: inactive; S100A4 inh HTS: inactive; SIRT5 inh: inactive; DENV2 CPE rescue: 29!

Results for CN1C(c2ccccc2)CCOS1(=O)=O (configuration not stated) ?
CaV13 FRET inh: inactive; AF4-AF9 inh: inactive; S100A4 inh HTS: inactive; DENV2 CPE rescue: 47

Results for COc1ccc(NC(=O)Nc2ccc3c(c2)C(=O)N([C@@H](C)CO)C[C@@H](C)[C@@H](CN(C)S(=O)(=O)c2ccccc2)OCCCC[C@@H](C)O3)cc1 ?
AF4-AF9 inh: inactive; S100A4 inh HTS: inactive; SIRT5 inh: inactive; DENV2 CPE rescue: 66

Results for C[C@H](CO)N1C[C@H](C)[C@H](CN(C)C(=O)c2cccnc2)Oc2ncc(Br)cc2C1=O ?
AF4-AF9 inh: inactive; S100A4 inh HTS: inactive; SIRT5 inh: inactive; DENV2 CPE rescue: inactive

Results for COc1ccc2c3c(n(C)c2c1)[C@H](CO)NCC31CN(C(=O)Nc2ccccc2F)C1 ?
AF4-AF9 inh: inactive; S100A4 inh HTS: inactive; SIRT5 inh: inactive; DENV2 CPE rescue: 41.2

What do the screens show for `COc1ccc([C@H]2C[C@H](O)[C@@H](n3cc(COC(=O)c4ccccc4)nn3)CN2CC2CCCCC2)cc1`?
CaV13 FRET inh: inactive; AF4-AF9 inh: inactive; S100A4 inh HTS: inactive; SIRT5 inh: inactive; DENV2 CPE rescue: 20.1

How did C[C@@H]1CN([C@@H](C)CO)C(=O)c2cc(NC(=O)C3CC3)ccc2O[C@H]1CN(C)Cc1ccc2c(c1)OCO2 do in these assays?
AF4-AF9 inh: inactive; S100A4 inh HTS: inactive; SIRT5 inh: inactive; DENV2 CPE rescue: inactive

Results for O=C(NC1CCCC1)N1CCCCN2[C@@H](CO)[C@@H](c3ccc(/C=C/c4ccccc4)cc3)[C@@H]2C1 ?
AF4-AF9 inh: 28; S100A4 inh HTS: inactive; SIRT5 inh: inactive; DENV2 CPE rescue: inactive

What do the screens show for `C[C@@H]1CN([C@H](C)CO)C(=O)c2cc(-c3cccc(C#N)c3)cnc2O[C@@H]1CN(C)Cc1ccccc1`?
AF4-AF9 inh: inactive; S100A4 inh HTS: inactive; SIRT5 inh: inactive; DENV2 CPE rescue: inactive

How did COc1ccc2c3c([nH]c2c1)[C@H](CO)N(C(=O)C1CCOCC1)CC31CCN(S(C)(=O)=O)CC1 do in these assays?
AF4-AF9 inh: inactive; S100A4 inh HTS: inactive; DENV2 CPE rescue: 35

What do the screens show for `Cc1noc(C)c1S(=O)(=O)Nc1ccc2c(c1)C(=O)N([C@@H](C)CO)C[C@H](C)[C@@H](CN(C)C(=O)Nc1ccc3c(c1)OCO3)O2`?
AF4-AF9 inh: inactive; S100A4 inh HTS: inactive; SIRT5 inh: inactive; DENV2 CPE rescue: inactive

Results for COc1ccc(S(=O)(=O)Nc2ccc3c(c2)CC(=O)N([C@@H](C)CO)C[C@@H](C)[C@H](CN(C)C(=O)Nc2ccccc2)O3)cc1 ?
AF4-AF9 inh: inactive; S100A4 inh HTS: inactive; SIRT5 inh: inactive; DENV2 CPE rescue: inactive

How did O=C(OCC(=O)N1CCc2ccccc21)[C@@H]1CC(O)CN1S(=O)(=O)c1ccccc1[N+](=O)[O-] (some centres not stated) do in these assays?
CaV13 FRET inh: inactive; AF4-AF9 inh: inactive; S100A4 inh HTS: inactive; SIRT5 inh: inactive; DENV2 CPE rescue: inconclusive
